Source: ChEMBL document CHEMBL1121685, “Development of new mitomycin C and porfiromycin analogues” (J Med Chem, 1981)

How the values were obtained:
Mus musculus [1] = assay: Effect of compound on total white blood cell count in BDG1 male mice, after intraperitoneal administration at a dose of 2.24 mg/kg on day 7; format: functional
Summary of the method: (§1)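 Single ip dose given on day 0 to BDG1 male mice over a descending dose series. Total white blood cell count is expressed as % change from untreated control on days 3, 5 and 7. Significance is flagged at p ≤ 0.05 and p ≤ 0.01.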

Mus musculus [2] = assay: Effect of compound on total white blood cell count in BDG1 male mice, after intraperitoneal administration at a dose of 5.3 mg/kg on day 7; format: functional
Summary of the method: (§2)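 Single ip dose given on day 0 to BDG₁ male mice. Total white blood cell count measured on days 3, 5 and 7, expressed as % change from control. Highest dose was at the LD₅₀, or at twice the optimal dose where so footnoted. Significance reported at p ≤ 0.05 and p ≤ 0.01. D marks death of one or more mice.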

Mus musculus [3] = assay: Effect of compound on total white blood cell count in BDG1 male mice, after intraperitoneal administration at a dose of 3.98 mg/kg on day 3; format: functional; summary of the method: as §1
Mus musculus [4] = assay: Effect of compound on total white blood cell count in BDG1 male mice, after intraperitoneal administration at a dose of 2.98 mg/kg on day 5; format: functional; summary of the method: as §1
Mus musculus [5] = assay: Minimum effective dose that show activity against P-388 murine leukemia cells in CDF1 female mice, after intraperitoneal administration (optimal dose is 3.2 mg/kg); format: functional; settings: P388, ip, read-out: MED
Summary of the method: (§3)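 10⁶ P-388 ascites cells implanted ip in CDF₁ female mice. Six mice per dose, 10 saline-injected controls, and a concurrent mitomycin C reference group. %T/C = median survival time of treated/control × 100. MED is the lowest dose giving %T/C > 125. Therapeutic ratio = optimal dose/MED.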

Mus musculus [6] = assay: Effect of compound on total white blood cell count in BDG1 male mice, after intraperitoneal administration at a dose of 3.98 mg/kg on day 7; format: functional; summary of the method: as §1
Mus musculus [7] = assay: Effect of compound on total white blood cell count in BDG1 male mice, after intraperitoneal administration at a dose of 2.98 mg/kg on day 7; format: functional; summary of the method: as §1
Mus musculus [8] = assay: Effect of compound on total white blood cell count in BDG1 male mice, after intraperitoneal administration at a dose of 5.3 mg/kg on day 3; format: functional; summary of the method: as §2
[9] = Therapeutic ratio is expressed as ratio of optimal dose and minimum effective dose; format: ADME; settings: mouse; read-out: TR; summary of the method: as §3
Mus musculus [10] = assay: Antitumor activity against P-388 murine leukemia cells in CDF1 female mice after intraperitoneal administration at the specified optimal dose of 3.2 mg/kg; format: functional
Mus musculus [11] = assay: Effect of compound on total white blood cell count in BDG1 male mice, after intraperitoneal administration at a dose of 2.24 mg/kg on day 3; format: functional; summary of the method: as §1
Mus musculus [12] = assay: Effect of compound on total white blood cell count in BDG1 male mice, after intraperitoneal administration at a dose of 3.98 mg/kg on day 5; format: functional; summary of the method: as §1
Mus musculus [13] = assay: Effect of compound on total white blood cell count in BDG1 male mice, after intraperitoneal administration at a dose of 2.98 mg/kg on day 3; format: functional; summary of the method: as §1
Mus musculus [14] = assay: Effect of compound on total white blood cell count in BDG1 male mice, after intraperitoneal administration at a dose of 5.3 mg/kg on day 5; format: functional; summary of the method: as §2
Mus musculus [15] = assay: Effect of compound on total white blood cell count in BDG1 male mice, after intraperitoneal administration at a dose of 2.24 mg/kg on day 5; format: functional; summary of the method: as §1
Mus musculus [16] = assay: Effect of compound on total white blood cell count in BDG1 male mice, after intraperitoneal administration at a dose of 51 mg/kg on day 3; format: functional; summary of the method: as §2
Mus musculus [17] = assay: Antitumor activity against P-388 murine leukemia cells in CDF1 female mice after intraperitoneal administration at the specified optimal dose of 12.8 mg/kg; format: functional
Mus musculus [18] = assay: Effect of compound on total white blood cell count in BDG1 male mice, after intraperitoneal administration at a dose of 68.0 mg/kg on day 5; format: functional; summary of the method: as §2
Mus musculus [19] = assay: Effect of compound on total white blood cell count in BDG1 male mice, after intraperitoneal administration at a dose of 51 mg/kg on day 7; format: functional; summary of the method: as §2
Mus musculus [20] = assay: Effect of compound on total white blood cell count in BDG1 male mice, after intraperitoneal administration at a dose of 68.0 mg/kg on day 3; format: functional; summary of the method: as §2
Mus musculus [21] = assay: Effect of compound on total white blood cell count in BDG1 male mice, after intraperitoneal administration at a dose of 68.0 mg/kg on day 7; format: functional; summary of the method: as §2
Mus musculus [22] = assay: Effect of compound on total white blood cell count in BDG1 male mice, after intraperitoneal administration at a dose of 51 mg/kg on day 5; format: functional; summary of the method: as §2
Mus musculus [23] = assay: Effect of compound on total white blood cell count in BDG1 male mice, after intraperitoneal administration at a dose of 25.6 mg/kg on day 7 (highest dose was twice the optimal dose); format: functional
Mus musculus [24] = assay: Effect of compound on total white blood cell count in BDG1 male mice, after intraperitoneal administration at a dose of 12.8 mg/kg on day 7; format: functional; summary of the method: as §1
Mus musculus [25] = assay: Effect of compound on total white blood cell count in BDG1 male mice, after intraperitoneal administration at a dose of 12.8 mg/kg on day 3; format: functional
Summary of the method: (§4)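 BDG₁ male mice received a single ip dose on day 0. The dose series topped out at the LD₅₀ level, or at twice the optimal dose for some agents. Total white blood cell count was taken on days 3, 5 and 7 and expressed as % change from untreated controls. Significance was set at p ≤ 0.05 or p ≤ 0.01.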

Mus musculus [26] = assay: Effect of compound on total white blood cell count in BDG1 male mice, after intraperitoneal administration at a dose of 12.8 mg/kg on day 5; format: functional; summary of the method: as §4
Mus musculus [27] = assay: Effect of compound on total white blood cell count in BDG1 male mice, after intraperitoneal administration at a dose of 25.6 mg/kg on day 3 (highest dose was twice the optimal dose); format: functional
Mus musculus [28] = assay: Effect of compound on total white blood cell count in BDG1 male mice, after intraperitoneal administration at a dose of 25.6 mg/kg on day 5 (highest dose was twice the optimal dose); format: functional
Mus musculus [29] = assay: Minimum effective dose that show activity against P-388 murine leukemia cells in CDF1 female mice, after intraperitoneal administration (optimal dose is 12.8 mg/kg); format: functional; settings: P388, ip, read-out: MED; summary of the method: as §3

COC12[C@@H](COC(N)=O)C3=C(C(=O)C(C)=C(N4CC4)C3=O)N1C[C@@H]1[C@H]2N1C (some centres not stated)
Change (Mus musculus [1]): 39% | Change (Mus musculus [2]): -13% | Change (Mus musculus [3]): -12.3% | Change (Mus musculus [4]): 25% | minimal effective dose (Mus musculus [5]): 0.2 mg/kg | Change (Mus musculus [6]): 7% | Change (Mus musculus [7]): 31% | Change (Mus musculus [8]): -15% | selectivity ratio [9]: 16 | T/C (Mus musculus [10]): 248% | Change (Mus musculus [11]): 1% | Change (Mus musculus [12]): -17% | Change (Mus musculus [13]): 5% | Change (Mus musculus [14]): -20% | Change (Mus musculus [15]): 11%

COC12[C@@H]3N[C@@H]3CN1C1=C(C(=O)C(NCCCl)=C(C)C1=O)[C@@H]2COC(N)=O (some centres not stated)
Change (Mus musculus [16]): -55% | T/C (Mus musculus [17]): 190% | Change (Mus musculus [18]): -63% | Change (Mus musculus [19]): -23% | Change (Mus musculus [20]): -71% | Change (Mus musculus [21]): -35% | selectivity ratio [9]: 8 | Change (Mus musculus [22]): -61%

COC12[C@@H]3N[C@@H]3CN1C1=C(C(=O)C(NCc3cccs3)=C(C)C1=O)[C@@H]2COC(N)=O (some centres not stated)
Change (Mus musculus [23]): -11% | T/C (Mus musculus [17]): 167% | Change (Mus musculus [24]): -2% | Change (Mus musculus [25]): -26% | selectivity ratio [9]: 4 | Change (Mus musculus [26]): -5% | Change (Mus musculus [27]): -32% | Change (Mus musculus [28]): -33% | minimal effective dose (Mus musculus [29]): 3.2 mg/kg
